From ChEMBL document CHEMBL1122255, “Synthesis and receptor binding studies relevant to the neuroleptic activities of some 1-methyl-4-piperidylidene-9-substituted-pyrrolo[2,1-b][3]benzazepine derivatives” (J Med Chem, 1983)

Tests used:
[1] = target: T1, Alpha-1A adrenergic receptor (Bos taurus, UniProt P18130); test: Displacement of [3H]- prazosin radioligand binding at the alpha 1-adrenergic binding site of calf cerebral cortex; format: tissue-based
T1 sequence (P18130 whole entry): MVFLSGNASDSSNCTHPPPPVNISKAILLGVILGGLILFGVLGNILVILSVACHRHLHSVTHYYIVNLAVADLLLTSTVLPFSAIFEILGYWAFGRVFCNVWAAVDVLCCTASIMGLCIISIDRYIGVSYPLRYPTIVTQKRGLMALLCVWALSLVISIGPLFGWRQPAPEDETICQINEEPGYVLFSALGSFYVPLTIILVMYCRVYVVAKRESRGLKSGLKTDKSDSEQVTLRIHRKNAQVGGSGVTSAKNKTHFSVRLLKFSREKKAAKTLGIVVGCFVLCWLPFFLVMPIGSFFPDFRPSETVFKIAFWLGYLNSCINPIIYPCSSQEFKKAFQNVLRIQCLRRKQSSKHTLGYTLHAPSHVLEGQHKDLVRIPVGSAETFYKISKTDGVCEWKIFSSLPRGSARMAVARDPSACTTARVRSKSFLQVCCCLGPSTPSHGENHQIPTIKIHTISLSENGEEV

[2] = target: T2, Alpha-2A adrenergic receptor (Bos taurus, UniProt Q28838); test: Displacement of [3H]- clonidine radioligand binding at the alpha-2 adrenergic receptor binding site of calf cerebral cortex; format: tissue-based
T2 sequence (Q28838 whole entry): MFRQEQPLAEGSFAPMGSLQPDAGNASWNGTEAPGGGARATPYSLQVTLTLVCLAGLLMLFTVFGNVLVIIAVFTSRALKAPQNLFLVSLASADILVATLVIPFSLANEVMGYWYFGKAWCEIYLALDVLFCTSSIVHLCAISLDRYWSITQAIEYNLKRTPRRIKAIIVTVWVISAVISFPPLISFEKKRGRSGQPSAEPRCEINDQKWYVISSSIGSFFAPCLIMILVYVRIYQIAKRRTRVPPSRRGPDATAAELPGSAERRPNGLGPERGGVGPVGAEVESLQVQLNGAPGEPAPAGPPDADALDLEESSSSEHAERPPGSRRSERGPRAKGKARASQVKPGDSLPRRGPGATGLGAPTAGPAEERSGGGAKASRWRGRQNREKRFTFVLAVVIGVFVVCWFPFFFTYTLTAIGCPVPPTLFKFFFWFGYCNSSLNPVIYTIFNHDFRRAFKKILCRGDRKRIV
Outline: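 Calf cerebral cortex membranes were incubated with [3H]clonidine (23 Ci/mmol) at 0.2 nM and 3–5 triplicate test concentrations. Nonspecific binding was defined with 100 nM clonidine. Bound ligand was isolated by rapid filtration and counted by liquid scintillation. IC50 for displacing specific binding came from percent inhibition–concentration data by regression.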

[3] = target: Muscarinic acetylcholine receptor; test: Displacement of [3H]- QNB binding at the muscarinic-cholinergic binding site of rat brain S1

| Ki [1] [nM] | Ki [2] [nM] | Ki [3] [nM] | SMILES |
| --- | --- | --- | --- |
| 1200 | 77000 | 9800 | CN1CCC(=C2c3cc(C(=O)O)ccc3C=Cn3cccc32)CC1 |
| 29 | 226 | 14.5 | CN1CCC(=C2c3ccccc3C=Cn3cccc32)CC1 |
| 44 | 430 | 60 | CN1CCC(=C2c3cc(Br)ccc3CCn3cccc32)CC1 |
|  | 2050 | 270 | CN1CCC(=C2c3cc(C#N)ccc3CCn3cccc32)CC1 |
| 30 | 1030 | 21 | CN1CCC(=C2c3cc(C#N)ccc3C=Cn3cccc32)CC1 |
| 80 | 600 | 48 | CN1CCC(=C2c3cc(Cl)ccc3CCn3cccc32)CC1 |
| 130 | 730 | 49 | CN1CCC(=C2c3ccccc3CCn3cccc32)CC1 |
| 36 | 330 | 250 | CN1CCC(=C2c3cc(SC(F)(F)F)ccc3CCn3cccc32)CC1 |
| 19 | 210 | 18 | CN1CCC(=C2c3cc(Br)ccc3C=Cn3cccc32)CC1 |
| 20 | 310 | 20 | CN1CCC(=C2c3cc(Cl)ccc3C=Cn3cccc32)CC1 |
| 13 | 230 | 88 | CN1CCC(=C2c3cc(SC(F)(F)F)ccc3C=Cn3cccc32)CC1 |
|  |  | > 50000 | CN1CCC(=C2c3cc(C(=O)O)ccc3CCn3cccc32)CC1 |
|  |  | 4 | CN1CCC(=C2c3ccccc3C=Cc3ccccc32)CC1 [CYPROHEPTADINE] |
